What was measured:
Cavia porcellus [1] = species on record: Cavia porcellus; experiment: Relative potency against electrically evoked contractions of the guinea pig ileum(GPI).; assay type: functional; parameters: reference not given here
Cavia porcellus [2] = species on record: Cavia porcellus; experiment: In vitro inhibition of electrically evoked contractions of the guinea pig ileum (GPI); assay type: functional
Outline: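 Guinea pig ileum preparation, electrically stimulated; peptidase inhibitors (10 µM bestatin, 0.3 µM thiorphan) added to the tissue bath 5 min before each experiment. IC50 for inhibition of contractions taken from at least three replicates in tissues from different animals.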

[3] = target: Delta-type opioid receptor (Rattus norvegicus, UniProt P33533); experiment: Compound was evaluated for binding affinity against delta opioid receptor of rat forebrain using [3H]-DPDPE as the radioligand using competition binding assays.
Mu-type opioid receptor = Mu-type opioid receptor (Rattus norvegicus, UniProt P33535); experiment: Compound was evaluated for binding affinity against Opioid receptor mu 1 of rat forebrain using [3H]DAMGO as the radioligand using competition binding assays.
[4] = target: T1, Opioid receptors; mu & delta (Homo sapiens) (UniProt P41143+P35372); experiment: Ki ratio which is the ratio of Ki of k opioid receptor to the Ki of mu opioid receptor to the Ki of delta opioid receptor; 3.6/1/74; assay type: protein assay
[5] = target: Kappa-type opioid receptor (Cavia porcellus, UniProt P41144); experiment: Compound was evaluated for binding affinity against Opioid receptor kappa 1 using as the radioligand using competition binding assays.
[6] = target: T1, Opioid receptors; mu & delta (Homo sapiens); experiment: Ki ratio which is the ratio of Ki of k opioid receptor to the Ki of mu opioid receptor to the Ki of delta opioid receptor; 1.3/1/27; assay type: protein assay
[7] = target: T1, Opioid receptors; mu & delta (Homo sapiens); experiment: Ki ratio which is the ratio of Ki of k opioid receptor to the Ki of mu opioid receptor to the Ki of delta opioid receptor; 1/1.3/92; assay type: protein assay
[8] = target: T1, Opioid receptors; mu & delta (Homo sapiens); experiment: Ki ratio which is the ratio of Ki of k opioid receptor to the Ki of mu opioid receptor to the Ki of delta opioid receptor; 1/2.2/47; assay type: protein assay

| Compound | Relative potency (Cavia porcellus [1]) | IC50 (Cavia porcellus [2]) [nM] | Ki [3] [nM] | Ki (Mu-type opioid receptor) [nM] | Ki [5] [nM] | further results |
| --- | --- | --- | --- | --- | --- | --- |
| CC[C@H](C)[C@H](NC(=O)[C@H](CCCN=C(N)N)NC(=O)[C@H](CCCN=C(N)N)NC(=O)[C@@H]1CCCNC(=O)C[C@@H](NC(=O)[C@@H](N)Cc2ccc(O)cc2)C(=O)NCC(=O)N[C@@H](Cc2ccccc2)C(=O)N1)C(=O)N[C@@H](CCCN=C(N)N)C(=O)N1CCC[C@H]1C(=O)N[C@@H](CCCCN)C(=O)N[C@@H](CC(C)C)C(=O)N[C@@H](CCCCN)C(N)=O | 55 | 0.4 | 14.1 | 0.19 | 0.68 | Ki ratio [4]: mu/kappa/delta |
| CC[C@H](C)[C@H](NC(=O)[C@H](CCCN=C(N)N)NC(=O)[C@H](CCCN=C(N)N)NC(=O)[C@H](CN=C(N(C)C)N(C)C)NC(=O)[C@H](Cc1ccccc1)NC(=O)CNC(=O)[C@@H](CC(=O)O)NC(=O)[C@@H](N)Cc1ccc(O)cc1)C(=O)N[C@@H](CCCN=C(N)N)C(=O)N1CCC[C@H]1C(=O)N[C@@H](CCCCN)C(=O)N[C@@H](CC(C)C)C(=O)N[C@@H](CCCCN)C(N)=O | 48 | 0.46 | 4.31 | 0.16 | 0.21 | Ki ratio [6]: mu/kappa/delta |
| CC[C@H](C)[C@H](NC(=O)[C@H](CCCN=C(N)N)NC(=O)[C@H](CCCN=C(N)N)NC(=O)[C@@H]1CNC(=O)C[C@@H](NC(=O)[C@@H](N)Cc2ccc(O)cc2)C(=O)NCC(=O)N[C@@H](Cc2ccccc2)C(=O)N1)C(=O)N[C@@H](CCCN=C(N)N)C(=O)N1CCC[C@H]1C(=O)N[C@@H](CCCCN)C(=O)N[C@@H](CC(C)C)C(=O)N[C@@H](CCCCN)C(N)=O [listing 1 of 2 here] | 138 |  |  |  |  |  |
| CC[C@H](C)[C@H](NC(=O)[C@H](CCCN=C(N)N)NC(=O)[C@H](CCCN=C(N)N)NC(=O)[C@H](CC(C)C)NC(=O)[C@H](Cc1ccccc1)NC(=O)CNC(=O)CNC(=O)[C@@H](N)Cc1ccc(O)cc1)C(=O)N[C@@H](CCCN=C(N)N)C(=O)N1CCC[C@H]1C(=O)N[C@@H](CCCCN)C(=O)N[C@@H](CC(C)C)C(=O)N[C@@H](CCCCN)C(N)=O [listing 1 of 2 here] | 100 |  |  |  |  |  |
| CC[C@H](C)[C@H](NC(=O)[C@H](CCCN=C(N)N)NC(=O)[C@H](CCCN=C(N)N)NC(=O)[C@H](CC(C)C)NC(=O)[C@H](Cc1ccccc1)NC(=O)CNC(=O)[C@@H](CC(=O)O)NC(=O)[C@@H](N)Cc1ccc(O)cc1)C(=O)N[C@@H](CCCN=C(N)N)C(=O)N1CCC[C@H]1C(=O)N[C@@H](CCCCN)C(=O)N[C@@H](CC(C)C)C(=O)N[C@@H](CCCCN)C(N)=O [listing 1 of 2 here] | 32 |  |  |  |  |  |
| CC[C@H](C)[C@H](NC(=O)[C@H](CCCN=C(N)N)NC(=O)[C@H](CCCN=C(N)N)NC(=O)[C@@H]1CCNC(=O)C[C@@H](NC(=O)[C@@H](N)Cc2ccc(O)cc2)C(=O)NCC(=O)N[C@@H](Cc2ccccc2)C(=O)N1)C(=O)N[C@@H](CCCN=C(N)N)C(=O)N1CCC[C@@H]1C(=O)N[C@@H](CCCCN)C(=O)N[C@@H](CC(C)C)C(=O)N[C@@H](CCCCN)C(N)=O |  |  |  |  |  | Ki ratio [7]: kappa/mu/delta |
| CC[C@H](C)[C@H](NC(=O)[C@H](CCCN=C(N)N)NC(=O)[C@H](CCCN=C(N)N)NC(=O)[C@@H]1CCNC(=O)C[C@@H](NC(=O)[C@@H](N)Cc2ccc(O)cc2)C(=O)NCC(=O)N[C@@H](Cc2ccccc2)C(=O)N1)C(=O)N[C@@H](CCCN=C(N)N)C(=O)N1CCC[C@H]1C(=O)N[C@@H](CCCCN)C(=O)N[C@@H](CC(C)C)C(=O)N[C@@H](CCCCN)C(N)=O [listing 1 of 2 here] | 96 |  |  |  |  |  |
| CC[C@H](C)[C@H](NC(=O)[C@H](CCCN=C(N)N)NC(=O)[C@H](CCCN=C(N)N)NC(=O)[C@H](CC(C)C)NC(=O)[C@H](Cc1ccccc1)NC(=O)CNC(=O)[C@@H](CC(=O)O)NC(=O)[C@@H](N)Cc1ccc(O)cc1)C(=O)N[C@@H](CCCN=C(N)N)C(=O)N1CCC[C@H]1C(=O)N[C@@H](CCCCN)C(=O)N[C@@H](CC(C)C)C(=O)N[C@@H](CCCCN)C(N)=O [listing 2 of 2 here] |  | 0.46 | 0.044 | 0.013 | 0.45 |  |
| CC[C@H](C)[C@H](NC(=O)[C@H](CCCN=C(N)N)NC(=O)[C@H](CCCN=C(N)N)NC(=O)[C@@H]1CNC(=O)C[C@@H](NC(=O)[C@@H](N)Cc2ccc(O)cc2)C(=O)NCC(=O)N[C@@H](Cc2ccccc2)C(=O)N1)C(=O)N[C@@H](CCCN=C(N)N)C(=O)N1CCC[C@H]1C(=O)N[C@@H](CCCCN)C(=O)N[C@@H](CC(C)C)C(=O)N[C@@H](CCCCN)C(N)=O [listing 2 of 2 here] |  | 0.16 | 10.2 | 0.49 | 0.22 |  |
| CC[C@H](C)[C@H](NC(=O)[C@H](CCCN=C(N)N)NC(=O)[C@H](CCCN=C(N)N)NC(=O)[C@H](CCCN=C(N(C)C)N(C)C)NC(=O)[C@H](Cc1ccccc1)NC(=O)CNC(=O)[C@@H](CC(=O)O)NC(=O)[C@@H](N)Cc1ccc(O)cc1)C(=O)N[C@@H](CCCN=C(N)N)C(=O)N1CCC[C@H]1C(=O)N[C@@H](CCCCN)C(=O)N[C@@H](CC(C)C)C(=O)N[C@@H](CCCCN)C(N)=O | 12 | 1.78 | 14.2 | 0.28 | 0.36 |  |
| CC[C@H](C)[C@H](NC(=O)[C@H](CCCN=C(N)N)NC(=O)[C@H](CCCN=C(N)N)NC(=O)[C@H](CCN=C(N(C)C)N(C)C)NC(=O)[C@H](Cc1ccccc1)NC(=O)CNC(=O)[C@@H](CC(=O)O)NC(=O)[C@@H](N)Cc1ccc(O)cc1)C(=O)N[C@@H](CCCN=C(N)N)C(=O)N1CCC[C@H]1C(=O)N[C@@H](CCCCN)C(=O)N[C@@H](CC(C)C)C(=O)N[C@@H](CCCCN)C(N)=O | 122 | 0.18 | 7.52 | 0.32 | 0.14 |  |
| CC[C@H](C)[C@H](NC(=O)[C@H](CCCN=C(N)N)NC(=O)[C@H](CCCN=C(N)N)NC(=O)[C@H](CC(C)C)NC(=O)[C@H](Cc1ccccc1)NC(=O)CNC(=O)CNC(=O)[C@@H](N)Cc1ccc(O)cc1)C(=O)N[C@@H](CCCN=C(N)N)C(=O)N1CCC[C@H]1C(=O)N[C@@H](CCCCN)C(=O)N[C@@H](CC(C)C)C(=O)N[C@@H](CCCCN)C(N)=O [listing 2 of 2 here] |  | 0.22 |  |  |  |  |
| CC[C@H](C)[C@H](NC(=O)[C@H](CCCN=C(N)N)NC(=O)[C@H](CCCN=C(N)N)NC(=O)[C@@H]1CCNC(=O)C[C@@H](NC(=O)[C@@H](N)Cc2ccc(O)cc2)C(=O)NCC(=O)N[C@@H](Cc2ccccc2)C(=O)N1)C(=O)N[C@@H](CCCN=C(N)N)C(=O)N1CCC[C@H]1C(=O)N[C@@H](CCCCN)C(=O)N[C@@H](CC(C)C)C(=O)N[C@@H](CCCCN)C(N)=O [listing 2 of 2 here] |  | 0.23 | 12 | 0.17 | 0.13 |  |
| CC[C@H](C)[C@H](NC(=O)[C@H](CCCN=C(N)N)NC(=O)[C@H](CCCN=C(N)N)NC(=O)[C@@H]1CNC(=O)C[C@@H](NC(=O)[C@@H](N)Cc2ccc(O)cc2)C(=O)NCC(=O)N[C@@H](Cc2ccccc2)C(=O)N1)C(=O)N[C@@H](CCCN=C(N)N)C(=O)N1CCC[C@@H]1C(=O)N[C@@H](CCCCN)C(=O)N[C@@H](CC(C)C)C(=O)N[C@@H](CCCCN)C(N)=O |  |  |  |  |  | Ki ratio [8]: kappa/mu/delta |

— ChEMBL document CHEMBL1128417, “Synthesis and opioid activity of conformationally constrained dynorphin A analogues. 1. Conformational constraint in the "message" sequence” (J Med Chem, 1995)
